Assay results published in ChEMBL document CHEMBL4311951, “Potent and Preferential Degradation of CDK6 via Proteolysis Targeting Chimera Degraders” (J Med Chem, 2019).
The source made the active and inactive calls. The calls are words filed in the database; no cut-off is given here.

How the values were obtained:
[1] = target: Protein cereblon/Cyclin-dependent kinase 6 (Homo sapiens, UniProt Q00534+Q96SW2); test: Induction of CRBN-mediated CDK6 degradation in human U251 cells after 24 hrs by immunoblot analysis; type: cell-based
Chain of Protein cereblon/Cyclin-dependent kinase 6 (Q00534 whole entry): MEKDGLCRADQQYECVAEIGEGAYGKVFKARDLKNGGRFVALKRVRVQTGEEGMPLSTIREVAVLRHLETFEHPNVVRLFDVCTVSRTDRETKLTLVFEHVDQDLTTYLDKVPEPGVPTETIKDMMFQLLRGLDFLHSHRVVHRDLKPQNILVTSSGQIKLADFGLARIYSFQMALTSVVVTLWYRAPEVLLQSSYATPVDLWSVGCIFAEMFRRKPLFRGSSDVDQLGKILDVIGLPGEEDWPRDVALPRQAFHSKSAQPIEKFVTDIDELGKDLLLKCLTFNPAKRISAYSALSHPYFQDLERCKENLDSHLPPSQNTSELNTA
Chain of Protein cereblon/Cyclin-dependent kinase 6 (Q96SW2 whole entry): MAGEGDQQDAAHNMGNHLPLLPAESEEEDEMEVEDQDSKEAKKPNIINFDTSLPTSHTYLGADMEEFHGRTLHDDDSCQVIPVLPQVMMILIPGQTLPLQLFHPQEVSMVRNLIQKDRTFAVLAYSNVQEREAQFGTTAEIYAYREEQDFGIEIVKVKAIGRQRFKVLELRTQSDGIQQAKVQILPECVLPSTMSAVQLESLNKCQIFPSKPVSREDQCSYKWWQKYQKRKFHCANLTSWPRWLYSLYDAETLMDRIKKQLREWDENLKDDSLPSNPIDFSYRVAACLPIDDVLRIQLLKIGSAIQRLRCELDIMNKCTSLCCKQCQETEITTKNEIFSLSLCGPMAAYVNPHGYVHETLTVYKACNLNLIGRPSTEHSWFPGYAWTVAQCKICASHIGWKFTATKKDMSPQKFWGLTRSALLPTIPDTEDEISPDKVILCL

[2] = target: Protein cereblon/Cyclin-dependent kinase 4 (Homo sapiens, UniProt P11802+Q96SW2); test: Induction of CRBN-mediated CDK4 degradation in human U251 cells after 24 hrs by immunoblot analysis; type: cell-based
Chain of Protein cereblon/Cyclin-dependent kinase 4 (P11802 whole entry): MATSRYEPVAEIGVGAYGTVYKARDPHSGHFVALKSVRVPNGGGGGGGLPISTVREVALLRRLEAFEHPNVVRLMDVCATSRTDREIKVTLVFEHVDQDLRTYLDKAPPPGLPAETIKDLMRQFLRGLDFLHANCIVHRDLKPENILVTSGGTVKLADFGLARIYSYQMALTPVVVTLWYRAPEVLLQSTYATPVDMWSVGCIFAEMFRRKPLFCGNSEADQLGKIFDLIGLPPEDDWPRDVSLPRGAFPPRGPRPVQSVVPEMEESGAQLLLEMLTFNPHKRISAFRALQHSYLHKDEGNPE
Chain of Protein cereblon/Cyclin-dependent kinase 4 (Q96SW2 whole entry): as the sequence (Q96SW2 whole entry) above

[3] = target: Protein cereblon/Cyclin-dependent kinase 1 (Homo sapiens, UniProt P06493+Q96SW2); test: Induction of CRBN-mediated CDK1 degradation in human U251 cells at 500 nM after 4 hrs […]; type: cell-based; details: 0.5 µM
Chain of Protein cereblon/Cyclin-dependent kinase 1 (P06493 whole entry): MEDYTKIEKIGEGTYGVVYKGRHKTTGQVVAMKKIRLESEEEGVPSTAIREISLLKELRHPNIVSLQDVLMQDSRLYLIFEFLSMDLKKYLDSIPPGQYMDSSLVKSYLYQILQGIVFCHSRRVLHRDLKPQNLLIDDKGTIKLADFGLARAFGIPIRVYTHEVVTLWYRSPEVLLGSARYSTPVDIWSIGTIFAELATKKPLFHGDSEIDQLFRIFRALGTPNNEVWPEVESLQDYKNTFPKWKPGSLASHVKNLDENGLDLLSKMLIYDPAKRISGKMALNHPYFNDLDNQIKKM
Chain of Protein cereblon/Cyclin-dependent kinase 1 (Q96SW2 whole entry): as the sequence (Q96SW2 whole entry) above
Summary of the method: (§1)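 U251 cells grown to 70–80% confluency, exposed to 500 nM degrader or DMSO for 4 h. Harvested by trypsinization, washed in cold PBS, lysed in RIPA on ice 30 min. Lysates BCA-quantified, acetone-precipitated, TMT-labelled and analysed by MS2 quantitation.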

[4] = target: Protein cereblon/Cyclin-dependent kinase 2 (Homo sapiens, UniProt P24941+Q96SW2); test: Induction of CRBN-mediated CDK2 degradation in human U251 cells at 500 nM after 4 hrs by immunoblot analysis; type: cell-based; details: 0.5 µM
[5] = target: Protein cereblon/Cyclin-dependent kinase 5 (Homo sapiens, UniProt Q00535+Q96SW2); test: Induction of CRBN-mediated CDK5 degradation in human U251 cells at 500 nM after 4 hrs by […]; type: cell-based; details: 0.5 µM; summary of the method: as §1
Chain of Protein cereblon/Cyclin-dependent kinase 5 (Q00535 whole entry): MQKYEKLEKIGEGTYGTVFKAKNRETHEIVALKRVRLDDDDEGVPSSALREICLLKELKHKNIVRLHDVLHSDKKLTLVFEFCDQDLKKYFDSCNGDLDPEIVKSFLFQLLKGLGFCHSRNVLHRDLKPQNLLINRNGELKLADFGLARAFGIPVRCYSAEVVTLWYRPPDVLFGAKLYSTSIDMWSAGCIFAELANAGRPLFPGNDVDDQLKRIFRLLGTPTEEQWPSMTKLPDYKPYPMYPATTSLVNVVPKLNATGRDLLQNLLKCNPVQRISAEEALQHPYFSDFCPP
Chain of Protein cereblon/Cyclin-dependent kinase 5 (Q96SW2 whole entry): as the sequence (Q96SW2 whole entry) above

[6] = target: Protein cereblon/Cyclin-dependent kinase 9 (Homo sapiens, UniProt P50750+Q96SW2); test: Induction of CRBN-mediated CDK9 degradation in human U251 cells at 500 nM after 4 hrs […]; type: cell-based; details: 0.5 µM; summary of the method: as §1
Chain of Protein cereblon/Cyclin-dependent kinase 9 (P50750 whole entry): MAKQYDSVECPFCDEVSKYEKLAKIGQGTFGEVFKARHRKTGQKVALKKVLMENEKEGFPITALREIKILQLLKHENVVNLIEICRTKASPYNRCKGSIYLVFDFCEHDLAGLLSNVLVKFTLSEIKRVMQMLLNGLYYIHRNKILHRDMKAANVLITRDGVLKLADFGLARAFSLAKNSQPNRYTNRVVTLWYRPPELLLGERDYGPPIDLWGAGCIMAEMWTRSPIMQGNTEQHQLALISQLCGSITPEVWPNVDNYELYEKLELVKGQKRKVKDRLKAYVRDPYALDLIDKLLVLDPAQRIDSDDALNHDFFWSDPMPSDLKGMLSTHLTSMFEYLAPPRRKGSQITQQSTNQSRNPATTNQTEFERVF
Chain of Protein cereblon/Cyclin-dependent kinase 9 (Q96SW2 whole entry): as the sequence (Q96SW2 whole entry) above

[7] = target: Protein cereblon/G1/S-specific cyclin-D1 (Homo sapiens, UniProt P24385+Q96SW2); test: Induction of CRBN-mediated CCND1 degradation in human U251 cells at 500 nM after 4 hrs by […]; type: cell-based; details: 0.5 µM; summary of the method: as §1
Chain of Protein cereblon/G1/S-specific cyclin-D1 (P24385 whole entry): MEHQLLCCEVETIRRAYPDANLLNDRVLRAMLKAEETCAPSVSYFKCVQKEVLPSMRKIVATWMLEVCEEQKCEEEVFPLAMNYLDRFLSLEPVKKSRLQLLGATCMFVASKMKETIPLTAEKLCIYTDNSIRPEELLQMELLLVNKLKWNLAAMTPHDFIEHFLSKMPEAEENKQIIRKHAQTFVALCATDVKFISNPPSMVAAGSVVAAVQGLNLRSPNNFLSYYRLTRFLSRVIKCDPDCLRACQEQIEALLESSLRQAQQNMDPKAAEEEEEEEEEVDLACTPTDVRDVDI
Chain of Protein cereblon/G1/S-specific cyclin-D1 (Q96SW2 whole entry): as the sequence (Q96SW2 whole entry) above

[8] = target: Protein cereblon/Dual specificity mitogen-activated protein kinase kinase 1 (Homo sapiens, UniProt Q02750+Q96SW2); test: Induction of CRBN-mediated MEK1 degradation in human U251 cells at 500 nM after 4 hrs by immunoblot analysis; type: cell-based; details: 0.5 µM
Chain of Protein cereblon/Dual specificity mitogen-activated protein kinase kinase 1 (Q02750 whole entry): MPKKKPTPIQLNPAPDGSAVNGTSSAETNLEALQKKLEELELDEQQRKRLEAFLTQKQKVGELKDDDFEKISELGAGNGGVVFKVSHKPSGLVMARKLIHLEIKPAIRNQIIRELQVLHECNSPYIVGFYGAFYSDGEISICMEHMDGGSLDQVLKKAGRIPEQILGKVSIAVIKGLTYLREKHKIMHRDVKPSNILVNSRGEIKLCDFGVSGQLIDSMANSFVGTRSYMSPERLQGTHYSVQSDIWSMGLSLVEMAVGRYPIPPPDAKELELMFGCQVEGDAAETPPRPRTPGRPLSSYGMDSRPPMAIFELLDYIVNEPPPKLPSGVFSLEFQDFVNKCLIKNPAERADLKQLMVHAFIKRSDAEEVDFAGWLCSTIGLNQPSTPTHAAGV
Chain of Protein cereblon/Dual specificity mitogen-activated protein kinase kinase 1 (Q96SW2 whole entry): as the sequence (Q96SW2 whole entry) above

[9] = target: Protein cereblon/Epidermal growth factor receptor (Homo sapiens, UniProt P00533+Q96SW2); test: Induction of CRBN-mediated EGFR degradation in human U251 cells at 500 nM after 4 hrs […]; type: cell-based; details: 0.5 µM; summary of the method: as §1
Chain of Protein cereblon/Epidermal growth factor receptor (P00533 whole entry): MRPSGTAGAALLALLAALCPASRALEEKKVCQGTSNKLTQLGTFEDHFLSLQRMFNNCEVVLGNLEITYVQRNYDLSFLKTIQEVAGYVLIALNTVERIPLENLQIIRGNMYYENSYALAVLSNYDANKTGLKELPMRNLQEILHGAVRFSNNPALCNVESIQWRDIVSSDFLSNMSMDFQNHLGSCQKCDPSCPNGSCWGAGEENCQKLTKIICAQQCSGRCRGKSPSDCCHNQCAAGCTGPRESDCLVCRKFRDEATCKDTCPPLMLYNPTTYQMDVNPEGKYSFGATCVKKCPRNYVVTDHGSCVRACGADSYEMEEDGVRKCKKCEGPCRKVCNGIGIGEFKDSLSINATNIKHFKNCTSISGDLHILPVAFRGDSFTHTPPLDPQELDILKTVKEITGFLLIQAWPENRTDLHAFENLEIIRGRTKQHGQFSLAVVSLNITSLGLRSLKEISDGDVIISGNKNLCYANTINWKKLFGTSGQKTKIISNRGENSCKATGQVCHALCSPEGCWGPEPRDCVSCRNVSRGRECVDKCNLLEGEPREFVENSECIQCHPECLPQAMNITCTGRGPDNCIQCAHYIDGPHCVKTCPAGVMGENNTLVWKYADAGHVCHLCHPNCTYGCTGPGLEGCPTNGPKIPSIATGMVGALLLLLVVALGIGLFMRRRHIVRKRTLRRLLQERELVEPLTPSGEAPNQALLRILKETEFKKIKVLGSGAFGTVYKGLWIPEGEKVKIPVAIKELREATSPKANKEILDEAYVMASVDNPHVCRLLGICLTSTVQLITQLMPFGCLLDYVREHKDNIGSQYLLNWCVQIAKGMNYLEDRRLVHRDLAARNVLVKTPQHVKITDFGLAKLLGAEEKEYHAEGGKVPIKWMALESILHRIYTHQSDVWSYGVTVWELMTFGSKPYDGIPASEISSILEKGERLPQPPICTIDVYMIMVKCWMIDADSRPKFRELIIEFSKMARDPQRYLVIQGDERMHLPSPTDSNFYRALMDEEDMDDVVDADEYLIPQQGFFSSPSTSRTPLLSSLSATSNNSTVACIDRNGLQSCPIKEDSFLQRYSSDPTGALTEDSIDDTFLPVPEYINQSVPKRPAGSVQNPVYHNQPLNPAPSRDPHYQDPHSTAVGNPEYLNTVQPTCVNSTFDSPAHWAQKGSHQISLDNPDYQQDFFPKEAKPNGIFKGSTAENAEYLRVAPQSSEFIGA
Chain of Protein cereblon/Epidermal growth factor receptor (Q96SW2 whole entry): as the sequence (Q96SW2 whole entry) above

THP-1 = test: Antiproliferative activity against human THP1 cells after 84 hrs by CCK8 assay; type: functional, cell-based
Summary of the method: (§2)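 Suspension haematopoietic lines seeded in triplicate in 96-well plates; drug stock added immediately to the final concentrations. After 84 h culture, CCK-8 reagent added and absorbance at OD450 nm read after 2 h incubation.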

MM1.S = test: Antiproliferative activity against human MM1S cells after 84 hrs by CCK8 assay; type: functional, cell-based; summary of the method: as §2
[10] = Antiproliferative activity against human Mino cells after 84 hrs by CCK8 assay; type: functional, cell-based; summary of the method: as §2
RPMI-8226 = test: Antiproliferative activity against human RPMI8226 cells after 84 hrs by CCK8 assay; type: functional, cell-based; summary of the method: as §2
HL-60 = test: Antiproliferative activity against human HL60 cells after 84 hrs by CCK8 assay; type: functional, cell-based; summary of the method: as §2
JeKo-1 = test: Antiproliferative activity against human JeKo1 cells after 84 hrs by CCK8 assay; type: functional, cell-based; summary of the method: as §2
MCF7 [11] = test: Antiproliferative activity against palbociclib-resistant human MCF7 cells with CDK6 gene amplification after 6 days by alamarBlue assay; type: functional, cell-based
Summary of the method: (§3)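 Parental or palbociclib-resistant MCF-7 cells (CDK6-N2 or FAT1 knockout) exposed to serial concentrations of degrader for 6 days, then viability determined.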

MCF7 [12] = test: Antiproliferative activity against Fat1 knockout human MCF7 cells after 6 days by alamarBlue assay; type: functional, cell-based; summary of the method: as §3

DC50 [1]: 2.1 nM
DC50 [2]: 150 to 180 nM
Activity [3]: Not Active
Activity [4]: Not Active
Activity [5]: Not Active
Activity [6]: Not Active
Activity [7]: Not Active
Activity [8]: Not Active
Activity [9]: Not Active
IC50 (MM1.S): 10 nM
SMILES: CC(=O)c1c(C)c2cnc(Nc3ccc(N4CCN(Cc5cn(CCOCCNc6cccc7c6C(=O)N(C6CCC(=O)NC6=O)C7=O)nn5)CC4)cn3)nc2n(C2CCCC2)c1=O (configuration not stated)
Activity (THP-1): Active
IC50 [10]: 8 nM
Activity (RPMI-8226): Active
Activity (HL-60): Active
Activity (JeKo-1): Active
Activity (MCF7 [11]): Active
Activity (MCF7 [12]): Active
